Assay outcomes deposited in PubChem by Sanford-Burnham Center for Chemical Genomics.
An excerpt weighted towards active compounds, which were near 3.9% of everything screened.
XBP1 UPR activ: activators of adaptive arm of unfolded protein response (XBP1) | activation, % at 20 µM | CHO-XBP1 luciferase reporter, IRE1-XBP1 UPR activation, luminescence; percent of tunicamycin response, DMSO as zero | 0.33% of 330,000 active;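 active means versus positive control, 20 µM dose yields 30% or more activation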
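Material: IRE1-XBP1 luciferase reporter CHO line / Quantity: one thousand reporter cells per well / Buffer or medium: F12 with 10% serum / Compound: 20 µM single concentration, DMSO 1% / Times: 6 h treatment, 37 °C / Detection: Steady-Glo luciferase glow luminescence, 10 min after reagent addition / Benchmarks: tunicamycin high, DMSO low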
tim23-1 inh: inhibits growth of tim23-1 mutant yeast; 1.3% of 330,000 active; inhibition, % at 20 µM; S. cerevisiae tim23-1 growth, BacTiter-Glo luminescence, 24 h;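 active means growth inhibition of the mutant yeast at or above 50%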;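 further: temperature-sensitive mutant grown at 25 °C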
tim10-1 inh: inhibits growth of tim10-1 mutant yeast. S. cerevisiae tim10-1 ts strain growth, BacTiter-Glo, 24 h. inhibition, % at 20 µM. 2.2% of 330,000 active;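 active means inhibition of at least 40%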;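 further: mutant grown at 25 °C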
TIM10 inh: inhibits growth of TIM10 yeast strain; S. cerevisiae TIM10 strain growth, BacTiter-Glo luminescence, 24 h; inhibition, % at 10 µM; 1.4% of 330,000 active; AID 463195;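 active means inhibition of 40% or more at the single tested concentration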;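 further: wild-type TIM10 isogenic control strain grown at permissive 25 °C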
CHOP UPR activ: apoptotic UPR (CHOP) activation | CHO-CHOP luciferase reporter, luminescence; percent of tunicamycin response over DMSO baseline | activation, % at 10 µM | 0.34% of 330,000 active;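 active means at 10 µM dose, activation of 40% or more, normalized to positive control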
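measured by = luciferase luminescence | assay system = CHO-CHOP cells, stable luciferase reporter of PERK-eIF2a-CHOP signalling | amount = 500 reporter cells seeded per well | timing = 6 h compound exposure at 37 °C after overnight seeding | controls = positive tunicamycin 10 µg/mL, negative DMSO alone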
tim10 confirm: confirmation of TIM10 yeast growth inhibitors; inhibition, % at 10 µM; 63% of 4,600 active; AID 463215; S. cerevisiae tim10 strain growth, BacTiter-Glo luminescence, 24 h; shares compounds with TIM10 inh;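 active means inhibition of yeast growth at or above a set limit in either of two replicates at 10 µM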; further: this counterscreen used the strain with wild-type TIM10
Numbers stand for hits; . = inactive; / = no result given.

SMILES	XBP1 UPR activ	tim23-1 inh	tim10-1 inh	TIM10 inh	CHOP UPR activ	tim10 confirm
COc1ccc(Cn2c(=O)oc3ccc(C)cc32)cc1OC	.	.	.	.	.	/
COc1ccc(OC)c(NC(=O)c2cccc(N3C(=O)C4C5C=CC(C6CC56)C4C3=O)c2)c1 (centres undefined)	.	.	.	.	.	/
COc1ccc(NC(=O)c2cccnc2NCCc2ccccc2)cc1	.	.	.	.	.	/
Cc1c(NC(=O)CSc2nc(N)cc(N)n2)c(=O)n(-c2ccccc2)n1C	.	.	.	.	.	/
Cc1cc(C)c(OCC(=O)Nc2ccccc2N2CCCCC2)c(C)c1	.	.	.	.	.	/
Cc1ccc(NC(=O)c2cnccn2)c(C)c1	.	.	.	.	.	/
C=CCNC(=S)N/N=C/c1ccc(C(F)(F)F)cc1	.	.	.	40.4	.	.
Cc1ccc(Cl)cc1-n1c(SCC(=O)NCCC2=CCCCC2)nc2n[nH]c(C)c2c1=N	.	.	.	.	.	/
COc1ccc2oc(=O)c(-c3csc(Nc4ccc(O)cc4)n3)cc2c1	.	.	.	40.6	.	.
COc1ccc(Nc2nc(Cl)c(C=O)s2)cc1	.	.	.	46	.	.
CCc1noc(C)c1C(=O)Nc1cc(S(=O)(=O)N2CCOCC2)ccc1N1CCN(CC)CC1	.	.	.	.	.	/
O=c1[nH]cnc2ncc(-c3ccc(O)cc3)nc12	.	.	.	40.7	.	.
Fc1ccccc1NC(=S)NCc1ccccc1	.	.	.	.	.	/
C/C(=N\NC(=S)NCc1ccccc1)c1ccc(C#N)cc1	.	.	.	.	.	/
Cc1ccccc1C(N)c1ccncc1 (centres undefined)	.	.	.	81	.	.
N/C(Cc1cccc2ccccc12)=N\OC(=O)Cc1cccs1	.	.	.	49.1	.	37.8
CCOC(=O)N/N=C/c1c(C)c(C(=O)c2ccc(F)cc2)n2ccccc12	.	.	.	44	.	32
COCC1CCN(C(=O)c2cc(COc3ccc(C)c(C)c3)on2)C1 (centres undefined)	.	.	.	.	.	/
O=C(OCC#CCSc1nnc(-c2ccc([N+](=O)[O-])cc2)o1)c1cccs1	.	.	.	41.3	.	33.5
Cn1c(SCc2ccc3c(c2)OCO3)nnc1-c1ccccc1	.	.	.	97	.	.
Cc1cc(C)cc(NC(=O)COC(=O)CC2CCCC2)c1	.	.	.	.	.	/
O=S(=O)(c1cccc(-c2nnc(SCc3nc4ccccc4s3)o2)c1)N1CCOCC1	.	.	.	43.3	.	.
COc1ccccc1CN1CCC(CNS(=O)(=O)c2cc(-c3cc(C)no3)ccc2C)CC1	.	.	.	.	.	/
COCCN1C(=O)C(=O)/C(=C(/O)c2ccc(S(=O)(=O)N3CCCCC3)cc2)C1c1ccc(OC)cc1 (centres undefined)	.	.	.	90	.	.
CCCCNC(=O)Nc1nc2ccc(CC)cc2s1	.	.	.	.	.	.
SMILES	XBP1 UPR activ	tim23-1 inh	tim10-1 inh	TIM10 inh	CHOP UPR activ	tim10 confirm
O=C(CSc1nnc(C2CC2)n1C1CC1)c1cc(F)ccc1F	.	.	.	.	.	/
CC1CC(C)CN(C(=O)CCCn2c(=S)[nH]c3ccccc3c2=O)C1 (centres undefined)	.	.	.	43	.	.
O=C(O)c1ccccc1C(=O)NNc1ccc(Cl)cc1	.	.	.	45.7	.	29.9
S=C(Nc1cccc(Br)c1)c1ccccc1	.	.	.	43	.	44
COc1ccc(S(=O)(=O)N2CCN(S(=O)(=O)c3ccc4c(c3)OCCO4)CC2)cc1C	.	.	.	.	.	/
Cc1cc(C)cc(OCC(=O)N2N=C(c3cccnc3)CC2(O)C(F)(F)F)c1 (centres undefined)	.	.	.	.	.	/
COc1cccc(NC(=O)C(=O)NCCC2CCCCN2S(=O)(=O)c2ccccc2)c1 (centres undefined)	.	.	.	.	.	/
O=C(Nc1ccc(NC(=O)C2CCCCC2)nc1)c1cccs1	.	.	.	47	.	.
Cc1ccc(C(=O)NC(=S)Nc2ccccc2C(F)(F)F)cc1	.	.	.	40	.	.
CCN1C(=O)c2ccccc2Sc2ccc(C(=O)NCCCN(CC(C)C)CC(C)C)cc21	.	.	.	.	.	/
O=C(O)C1Sc2[nH]c(=O)sc2C2c3cc(Br)ccc3OC(=O)C12 (centres undefined)	.	.	.	44	.	33
O=C(CCN1C(=O)c2ccccc2S1(=O)=O)NCc1ccccc1Cl	.	.	.	.	.	/
COc1ccc(-c2cc3c(nn2)-c2ccccc2C3=O)cc1	.	.	.	42	.	45
Cc1nc(C)c(C(=O)OCC(=O)NCCc2ccc(F)cc2)s1	.	.	.	.	.	/
COc1ccc(COc2cccc(C=O)c2)cc1	.	.	.	.	.	/
O=C(CSCc1ccc(Cl)cc1)Nc1ccc(S(=O)(=O)N2CCCCCC2)cc1	.	.	.	41	.	.
CCN1C(=O)C(=Cc2cccc(OC)c2Oc2ccc([N+](=O)[O-])cc2[N+](=O)[O-])SC1=S	.	.	.	43.7	.	.
S=C(NCc1cccs1)Nc1ccc(Br)cc1Cl	.	.	.	41	.	46
COC(=O)C[C@H]1c2ccccc2S(=O)(=O)N1c1cccc(OC)c1	.	.	.	.	.	/
Cc1ccc(N2CC(C(=O)OCC(=O)Nc3ccccc3C)CC2=O)cc1 (centres undefined)	.	.	.	.	.	/
CN(C(=O)c1ccccc1C(=O)OCC(=O)Nc1ccc(S(N)(=O)=O)cc1)c1ccccc1	.	.	.	.	.	/
Cc1ccc(-c2csc3ncnc(Oc4ccc5c(C)cc(=O)oc5c4)c23)cc1	.	.	.	.	.	/
Fc1ccc(CNCC2CCCO2)cc1 (centres undefined)	.	.	.	96.6	.	.
O=C(COc1ccccc1)Nc1ccc(S(=O)(=O)N2CCCCCC2)cc1	.	.	.	71	.	60
Cc1ccc2c(c1)sc(=NC(=O)c1cccs1)n2C	.	.	.	58.7	.	60.1
CC(C)/C=C(/C(=O)c1ccc(Cl)cc1Cl)n1cncn1	.	.	.	41.8	.	.
